Measurements from ChEMBL document CHEMBL1124099, “[1,2,4]Triazolo[4,3-a]quinoxalin-4-amines: a new class of A1 receptor selective adenosine antagonists” (J Med Chem, 1988).
pKi: −log10 of the molar value.

How the values were obtained:
[1] = biological target: Adenosine receptors; A1 & A2 (Rattus norvegicus) (UniProt P29276+P25099+P30543); experiment: Ratio of Ki at A2 and A1 receptors; format: protein assay
Adenosine receptor A1 = biological target: T1, Adenosine receptor A1 (Rattus norvegicus, UniProt P25099); experiment: Binding affinity towards adenosine A1 receptor using [3H]N-cyclohexyladenosine in rat whole brain membranes.; format: cell membranes
T1 sequence (P25099 whole entry): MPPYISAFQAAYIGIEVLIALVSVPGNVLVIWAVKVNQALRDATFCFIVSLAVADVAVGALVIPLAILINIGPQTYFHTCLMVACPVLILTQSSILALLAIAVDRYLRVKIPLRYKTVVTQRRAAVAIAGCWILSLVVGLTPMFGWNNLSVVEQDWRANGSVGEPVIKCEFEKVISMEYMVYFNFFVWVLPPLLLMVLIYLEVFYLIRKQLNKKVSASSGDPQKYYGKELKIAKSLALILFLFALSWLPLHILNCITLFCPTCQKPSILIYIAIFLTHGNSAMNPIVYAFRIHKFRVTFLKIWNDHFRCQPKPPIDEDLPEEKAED
In short: (§1)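 Radioligand displacement on rat membranes: A1 used [3H]N6-cyclohexyladenosine ([3H]CHA) with whole-brain membranes, and A2 used [3H]NECA with striatal membranes. The procedure follows an earlier report. Each value is the mean of three or more independent experiments.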

Adenosine A2 receptor = Adenosine A2 receptor (Rattus norvegicus, UniProt P29276+P30543); experiment: Binding affinity against Adenosine-2 receptor with [3H]-NECA in rat striatal membranes.; format: cell membranes; in short: as §1

Ratio [1] | pKi (Adenosine receptor A1) | Ki (Adenosine A2 receptor) | Compound
17.3 | 6.59 | 4.5 µM | CCc1nnc2c(NC3CC3)nc3ccccc3n12
> 182 | 7.26 | > 10 µM | CCCCc1nnc2c(NC3CCCC3)nc3ccccc3n12
37 | 6.74 | 6.7 µM | c1ccc2c(c1)nc(NC1CCCC1)c1nncn12
67 | 6.48 | 22 µM | CCc1nnc2c(NCC(C)O)nc3ccccc3n12 (stereo not given)
3 | 5.64 | 7 µM | CC(C)Nc1nc2ccccc2n2cnnc12
17.5 | 6.62 | 4.2 µM | CCc1nnc2c(NC(C)C)nc3ccccc3n12
2.1 | 5.05 | 18.8 µM | CCN(CC)c1nc2ccccc2n2cnnc12
138 | 8.14 | 1.01 µM | FC(F)(F)c1nnc2c(NC3CCCC3)nc3ccccc3n12
139 | 7.36 | 6.1 µM | CCc1nnc2c(NC3CC4CCC3C4)nc3ccccc3n12 (stereo not given)

Second part, the compound before the results:

Compound | Ratio [1] | pKi (Adenosine receptor A1) | Ki (Adenosine A2 receptor)
CCc1nnc2c(NC3CCCC3)nc3ccccc3n12 | 107 | 7.55 | 3 µM
CCc1nnc2c(NC3CCC3)nc3ccccc3n12 | 29 | 7.24 | 1.71 µM
Cc1nnc2c(NC3CCCC3)nc3ccccc3n12 | 79 | 7.47 | 2.7 µM
CCc1nnc2c(Nc3ccccc3)nc3ccccc3n12 | 18.7 | 6.20 | 11.8 µM
CCCc1nnc2c(NC3CCCC3)nc3ccccc3n12 | 47 | 7.41 | 1.83 µM
CCc1nnc2c(NC3CCCCC3)nc3ccccc3n12 | 50 | 7.10 | 4 µM
